Experiments:
[1] = Metabolic stability in human liver S9 fraction assessed as compound remaining at 10 uM after 30 mins by HPLC analysis in presence of NADP; type: ADME, subcellular; conditions: read-out: Stability
[2] = Metabolic stability in mouse plasma assessed as compound remaining at 1 ug/ml after 30 mins; type: ADME, cell-free; conditions: read-out: Stability
[3] = Metabolic stability in dog intestine S9 fraction assessed as compound remaining at 10 uM after 30 mins by HPLC analysis in absence of NADP; type: ADME, tissue-based, Canis lupus familiaris; conditions: read-out: Stability
[4] = Metabolic stability in dog liver S9 fraction assessed as compound remaining at 10 uM after 30 mins by HPLC analysis in absence of NADP; type: ADME, subcellular, Canis lupus familiaris; conditions: read-out: Stability
[5] = Cytotoxicity against human HuH7 cells after 72 hrs by celltiter-glo assay; type: cell-based, Huh-7
Procedure, shortened: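 Replicon 1b Huh7 cells seeded 2 × 10⁴/well; after 24 h, 11 serial 2× dilutions from 100 μM (three repeats each) with no-compound control; 72 h at 37 °C, CO₂, log-phase growth; viability by CellTiter-Glo luminescence; CC₅₀ = concentration giving 50% signal.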

[6] = Metabolic stability in human liver S9 fraction assessed as compound remaining at 10 uM after 30 mins by HPLC analysis in absence of NADP; type: ADME, subcellular; conditions: read-out: Stability
[7] = Metabolic stability in human intestine S9 fraction assessed as compound remaining at 10 uM after 30 mins by HPLC analysis in absence of NADP; type: ADME, tissue-based; conditions: read-out: Stability
Hepatitis C virus = assay: Antiviral activity against HCV1b infected in human HuH7 cells assessed as inhibition of viral replication after 48 hrs by luciferase reporter gene assay; type: functional, organism-based, Hepacivirus hominis; conditions: genotype 1b, Huh-7, 48 h
Procedure, shortened: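 Huh7 cells carrying genotype 1b bicistronic subgenomic replicon, seeded 2 × 10⁴/well without G-418; compounds added 18-24 h later, 48 h exposure; 3× or 4× serial dilutions over 0.0001-10 μM in triplicate/quadruplicate; Renilla luciferase read-out versus untreated cells; EC₅₀ by four-parameter sigmoidal nonlinear regression; at least three independent assays.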

[8] = Metabolic stability in dog liver S9 fraction assessed as compound remaining at 10 uM after 30 mins by HPLC analysis in presence of NADP; type: ADME, subcellular, Canis lupus familiaris; conditions: read-out: Stability
[9] = Metabolic stability in dog intestine S9 fraction assessed as compound remaining at 10 uM after 30 mins by HPLC analysis in presence of NADP; type: ADME, tissue-based, Canis lupus familiaris; conditions: read-out: Stability
[10] = Metabolic stability in human intestine S9 fraction assessed as compound remaining at 10 uM after 30 mins by HPLC analysis in presence of NADP; type: ADME, tissue-based; conditions: read-out: Stability
[11] = Oral bioavailability in cynomolgus monkey at 50 mg/kg; type: ADME, organism-based, Macaca fascicularis; conditions: in vivo
[12] = Cmax in ICR mouse plasma at 50 mg/kg, po by LC-MS/MS analysis; type: ADME, organism-based; parameters: dose 50 mg/kg, route oral
Liver [13] = assay: Dose normalized AUC in ICR mouse liver at 50 mg/kg, po by LC-MS/MS analysis; type: ADME, organism-based; parameters: dose 50 mg/kg, route oral; conditions: in vivo
[14] = Oral bioavailability in ICR mouse at 50 mg/kg; type: ADME, organism-based; conditions: in vivo
Plasma = assay: Dose normalized AUC in ICR mouse plasma at 50 mg/kg, po by LC-MS/MS analysis; type: ADME, organism-based; parameters: dose 50 mg/kg, route oral; conditions: in vivo
Liver [15] = assay: AUC (0 to 24 hrs) in ICR mouse liver at 50 mg/kg, po by LC-MS/MS analysis; type: ADME, organism-based; parameters: time < 24 hr, dose 50 mg/kg, route oral; conditions: in vivo
Liver [16] = assay: AUC (0 to 6 hrs) in ICR mouse liver at 50 mg/kg, po by LC-MS/MS analysis; type: ADME, organism-based; parameters: time < 6 hr, dose 50 mg/kg, route oral; conditions: in vivo
[17] = Metabolic stability in rat plasma assessed as compound remaining at 1 ug/ml after 30 mins; type: ADME, cell-free; conditions: read-out: Stability
Procedure, shortened: (§1)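 Duplicate incubations; compound at final 1 μg/mL in plasma preincubated and kept at […]; samples taken at 30 or 240 min, quenched with ice-cold acetonitrile, centrifuged, supernatant diluted with water; parent quantified by LC-MS/MS (Polar-RP column, formic acid water/acetonitrile gradient, positive ion mode); % remaining reported.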

[18] = Selectivity index, […] for human Caco-2 cells
[19] = Cytotoxicity against human HEK293 cells after 72 hrs by celltiter-glo assay; type: cell-based
Procedure, shortened: (§2)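 Cells kept in log phase of growth throughout the cytotoxicity experiments.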

[20] = Metabolic stability in cynomolgus monkey plasma assessed as compound remaining at 1 ug/ml after 4 hrs; type: ADME, cell-free, Macaca fascicularis; conditions: read-out: Stability; procedure, shortened: as §1
[21] = Selectivity index, […] for human CEM cells; parameters: species or system CCRF-CEM
[22] = Metabolic stability in dog plasma assessed as compound remaining at 1 ug/ml after 30 mins; type: ADME, cell-free, Canis lupus familiaris; conditions: read-out: Stability; procedure, shortened: as §1
[23] = Cytotoxicity against human CEM cells after 72 hrs by celltiter-glo assay; type: cell-based, CCRF-CEM; procedure, shortened: as §2
[24] = Metabolic stability in dog plasma assessed as compound remaining at 1 ug/ml after 4 hrs; type: ADME, cell-free, Canis lupus familiaris; conditions: read-out: Stability; procedure, shortened: as §1
[25] = Selectivity index, […] for human HepG2 cells
[26] = Cytotoxicity against human MT4 cells after 72 hrs by celltiter-glo assay; type: cell-based; procedure, shortened: as §2
Homo sapiens [27] = species on record: Homo sapiens; assay: Metabolic stability in human plasma assessed as compound remaining at 1 ug/ml after 4 hrs
[28] = Selectivity index, […] for human HEL cells
[29] = Cytotoxicity against human HEL cells after 72 hrs by celltiter-glo assay; type: cell-based; procedure, shortened: as §2
[30] = Cytotoxicity against rat IEC6 cells after 72 hrs by celltiter-glo assay; type: cell-based; procedure, shortened: as §2
[31] = Metabolic stability in mouse plasma assessed as compound remaining at 1 ug/ml after 4 hrs; type: ADME, cell-free; conditions: read-out: Stability
[32] = Cytotoxicity against human HepG2 cells after 72 hrs by celltiter-glo assay; type: cell-based; procedure, shortened: as §2
Homo sapiens [33] = species on record: Homo sapiens; assay: Metabolic stability in human plasma assessed as compound remaining at 1 ug/ml after 30 mins
[34] = Selectivity index, […] for human HuH7 cells; parameters: species or system Huh-7
[35] = Metabolic stability in rat plasma assessed as compound remaining at 1 ug/ml after 4 hrs; type: ADME, cell-free; conditions: read-out: Stability; procedure, shortened: as §1
[36] = Metabolic stability in cynomolgus monkey plasma assessed as compound remaining at 1 ug/ml after 30 mins; type: ADME, cell-free, Macaca fascicularis; conditions: read-out: Stability; procedure, shortened: as §1
[37] = Selectivity index, […] for human HEK293 cells
[38] = Selectivity index, […] for human MT4 cells
[39] = Selectivity index, […] for rat IEC-6 cells
[40] = Cytotoxicity against human Caco-2 cells after 72 hrs by celltiter-glo assay; type: cell-based; procedure, shortened: as §2
[41] = Metabolic stability in cynomolgus monkey intestine S9 fraction assessed as compound remaining at 10 uM after 30 mins by HPLC analysis in absence of NADP; type: ADME, tissue-based, Macaca fascicularis; conditions: read-out: Stability
[42] = Metabolic stability in cynomolgus monkey intestine S9 fraction assessed as compound remaining at 10 uM after 30 mins by HPLC analysis in presence of NADP; type: ADME, tissue-based, Macaca fascicularis; conditions: read-out: Stability
[43] = Metabolic stability in rat liver S9 fraction assessed as compound remaining at 10 uM after 30 mins by HPLC analysis in presence of NADP; type: ADME, subcellular; conditions: read-out: Stability
[44] = Metabolic stability in rat liver S9 fraction assessed as compound remaining at 10 uM after 30 mins by HPLC analysis in absence of NADP; type: ADME, subcellular; conditions: read-out: Stability
[45] = Metabolic stability in cynomolgus monkey liver S9 fraction assessed as compound remaining at 10 uM after 30 mins by HPLC analysis in presence of NADP; type: ADME, subcellular, Macaca fascicularis; conditions: read-out: Stability
[46] = Metabolic stability in rat intestine S9 fraction assessed as compound remaining at 10 uM after 30 mins by HPLC analysis in presence of NADP; type: ADME, tissue-based; conditions: read-out: Stability
[47] = Metabolic stability in rat intestine S9 fraction assessed as compound remaining at 10 uM after 30 mins by HPLC analysis in absence of NADP; type: ADME, tissue-based; conditions: read-out: Stability
[48] = Metabolic stability in cynomolgus monkey liver S9 fraction assessed as compound remaining at 10 uM after 30 mins by HPLC analysis in absence of NADP; type: ADME, subcellular, Macaca fascicularis; conditions: read-out: Stability

Compound | remaining at 0.5 h, 10 µM [1] | remaining at 0.5 h, 1 ug/ml [2] | CC50 at 72 h [5] | remaining at 0.5 h, 10 µM [6] | remaining at 0.5 h, 10 µM [7] | EC50 (Hepatitis C virus) | remaining at 0.5 h, 10 µM [10] | Cmax [12] | AUC (Liver [13]) | AUC (Plasma) | AUC (Liver [15]) | AUC (Liver [16]) | remaining at 0.5 h, 1 ug/ml [17] | remaining at 0.5 h, 1 ug/ml [22] | remaining at 0.5 h, 1 ug/ml (Homo sapiens [33]) | remaining at 0.5 h, 1 ug/ml [36] | other results
C[C@@]1(O)[C@H](O)[C@@H](COP(=O)(N[C@@H](Cc2ccccc2)C(=O)OCc2ccccc2)Oc2cccc3ccccc23)O[C@H]1n1cnc2c(=O)[nH]c(N)nc21 (stereo partly specified) | 0% | 1% | > 100 µM | 20% | 5% | 1.2 µM | 0% |  |  |  |  |  |  |  |  |  | remaining at 0.5 h, 10 µM [3]: 0%; remaining at 0.5 h, 10 µM [4]: 15%; remaining at 0.5 h, 10 µM [8]: 4%; remaining at 0.5 h, 10 µM [9]: 0%
C[C@@]1(O)[C@H](O)[C@@H](CO)O[C@H]1n1cnc2c(=O)[nH]c(N)nc21 [2'-B-METHYL-GUANOSINE] |  |  | > 100 µM |  |  | 3.5 µM |  | 5200 ng/mL | 737 ng·h/g | 411 ng·h/mL | 36868 ng·h/g | 16510 ng·h/g |  |  |  |  | bioavailability [11]: 10%; bioavailability [14]: 85%
C[C@H](NP(=O)(OC[C@H]1O[C@@H](n2cnc3c(=O)[nH]c(N)nc32)[C@](C)(O)[C@@H]1O)Oc1cccc2ccccc12)C(=O)O[C@@H](C)c1ccccc1 (stereo partly specified) |  | 3.1% | > 100 µM |  |  | 0.08 µM |  | 1380 ng/mL | 108 ng·h/g | 85 ng·h/mL | 5390 ng·h/g | 2596 ng·h/g | 0.8% | 97% | 100% | 100% | Selectivity Index [18]: >=1000; CC50 at 72 h [19]: > 100 µM; remaining at 4 h, 1 ug/ml [20]: 100%; Selectivity Index [21]: >=1000; CC50 at 72 h [23]: 82 µM; remaining at 4 h, 1 ug/ml [24]: 92%; Selectivity Index [25]: >=1000; CC50 at 72 h [26]: 87 µM; remaining at 4 h, 1 ug/ml (Homo sapiens [27]): 99%; Selectivity Index [28]: >=1000; CC50 at 72 h [29]: > 100 µM; CC50 at 72 h [30]: > 100 µM; remaining at 4 h, 1 ug/ml [31]: 0%; CC50 at 72 h [32]: > 100 µM; Selectivity Index [34]: >=1000; remaining at 4 h, 1 ug/ml [35]: 0%; Selectivity Index [37]: >=1000; Selectivity Index [38]: >=1000; Selectivity Index [39]: >=1000; CC50 at 72 h [40]: > 100 µM
C[C@H](NP(=O)(OC[C@H]1O[C@@H](n2cnc3c(=O)[nH]c(N)nc32)[C@](C)(O)[C@@H]1O)Oc1cccc2ccccc12)C(=O)OCc1ccccc1 (stereo partly specified) | 27% | 1.1% | > 100 µM | 41% | 49% | 0.062 µM | 0% |  |  |  |  |  | 1.3% | 67% | 58% | 54% | remaining at 0.5 h, 10 µM [41]: 30%; remaining at 0.5 h, 10 µM [42]: 0%; remaining at 0.5 h, 10 µM [43]: 0%; remaining at 0.5 h, 10 µM [44]: 0%; remaining at 0.5 h, 10 µM [45]: 0%; remaining at 0.5 h, 10 µM [46]: 30%; remaining at 0.5 h, 10 µM [47]: 46%; remaining at 0.5 h, 10 µM [48]: 32%
